Only some compounds are listed: those with a hit (about 6.3% of all), similar ones and a draw of the others.
MT1-MMP txn act: MT1-MMP promoter transcription activation. HT1080 MT1-MMP promoter luciferase reporter, luminescence, overnight; stronger effect = higher value. activation factor at 10 µM. 86,000 tested, 0.16% active. AID 750;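 active = activation factor of at least 2 for MT1-MMP transcription at 10 µM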
M1 antagonist: blocks the rat M1 muscarinic receptor response to acetylcholine; P08482; CHO-M1 cells, Fluo-4 calcium, ACh EC80 antagonist mode; stronger effect = lower value; B-score at 10 µM; 64,000 tested, 3.4% active; AID 628;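 active = calcium fluorescence response, raw or row-and-column corrected B-score, differing from the plate sample mean either way at a set confidence level, mostly lower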
Target sequence (P08482 whole entry, looked up): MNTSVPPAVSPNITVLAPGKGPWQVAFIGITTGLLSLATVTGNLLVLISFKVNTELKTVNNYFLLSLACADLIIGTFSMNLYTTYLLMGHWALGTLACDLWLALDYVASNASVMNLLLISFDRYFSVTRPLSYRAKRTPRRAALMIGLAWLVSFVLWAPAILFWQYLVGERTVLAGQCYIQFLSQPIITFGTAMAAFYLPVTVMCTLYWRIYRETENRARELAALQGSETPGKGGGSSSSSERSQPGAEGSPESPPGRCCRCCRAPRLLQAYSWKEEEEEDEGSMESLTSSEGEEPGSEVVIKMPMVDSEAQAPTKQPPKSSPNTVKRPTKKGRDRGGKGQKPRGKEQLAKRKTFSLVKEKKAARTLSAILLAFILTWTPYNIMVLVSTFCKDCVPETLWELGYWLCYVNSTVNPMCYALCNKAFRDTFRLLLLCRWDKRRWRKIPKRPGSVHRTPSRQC
SF1 activator: activators of human nuclear receptor SF-1; 65,000 tested, 1.9% active; AID 522; activation, % at 10 µM; CHO-K1 Gal4-SF-1 LBD luciferase reporter; % increase over DMSO SF-1-specific signal; Q13285;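 active = activation above the mean activation of all tested compounds plus 3 SD, cut at about 50% in these data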
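Assay system – CHO-K1 cells with Gal4–hSF-1 LBD chimera plus Gal4-driven luciferase · Quantity – 4,000 cells per well · Times – compound added 1 h post-seeding, 20 h exposure at 37 °C, 5% CO2 · Measured by – luciferase light emission · Benchmarks – DMSO and mock-transfected background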
RORa activator: activates the human nuclear receptor RORA; P35398; CHO-K1 Gal4-RORA LBD luciferase reporter, luminescence; percent increase over mock-subtracted basal signal; activation, % at 10 µM; 65,000 tested, 1.5% active; AID 560;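 active = activation above the mean of all tested compounds plus 3 SD, cut at about 49% in these data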
M1 ag: activates the M1 muscarinic receptor. CHO-M1 cells, Fluo-4 calcium fluorescence, agonist mode; stronger effect = higher value. B-score at 10 µM. 64,000 tested, 3% active. AID 626;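 active = fluorescence rise, raw or as B-score row- and column-corrected plate score, outside the 99.7% band of its plate's samples, either direction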
M1 antag confirm: M1 muscarinic receptor (rat) antagonism, confirmed. shares compounds with M1 antagonist. calcium response (max-min fluorescence) at 10 µM. 1,700 tested, 43% active. CHO-M1 cells, Fluo-4 calcium, ACh EC80 antagonism; stronger effect = lower value;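 active = calcium response below the same-plate mean of wells given acetylcholine alone at its 80%-effect dose, minus 3 SD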
mGluR4 antag: selectivity test for M1 antagonists: human mGluR4 receptor. shares compounds with M1 antagonist. CHO-mGluR4 calcium flux, Fluo-4 fluorescence, glutamate EC80; stronger effect = lower value. fluorescence response (max-min) at 10 µM. 1,700 tested, 0.9% active;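 active = fluorescence response below the plate's average for near-maximal glutamate wells, less 3 SD of those wells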;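 note: raw unnormalized fluorescence span taken in the window right after glutamate addition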
Each line names hits and unclear results; the compound was inactive in the other large screens (follow-up assays come after a bar, where shown).

Cc1ccc(S(=O)(=O)NCCCC(=O)C=[N+]=[N-])cc1	M1 antagonist -3.3 | M1 antag confirm inactive | mGluR4 antag inactive
CCCCCOc1ccc(NC(=O)C(=O)NCCC2=CCCCC2)cc1	none (no result: M1 antagonist, SF1 activator, RORa activator, M1 ag)
CCCOc1ccc2oc(=O)c3c(c2c1)CCCN3C(=O)CN(C)Cc1ccccc1	M1 antagonist -6.5 | M1 antag confirm 386 | mGluR4 antag inactive
Cc1cc(C)c(NC(=O)CS(=O)CC(=O)NC2CCCc3ccccc32)c(C)c1 (configuration not stated)	none (no result: M1 antagonist, SF1 activator, RORa activator, M1 ag)
C[C@H](CO)NC(=O)[C@H]1C[C@@H]1[C@H](NP(=O)(c1ccccc1)c1ccccc1)c1ccccc1	none (no result: M1 antagonist, SF1 activator, RORa activator, M1 ag)
CCCCN(CC)CCCNC(=O)c1cc2cc3ccc(OC)cc3nc2o1	M1 antagonist -4.7 | M1 antag confirm inactive | mGluR4 antag inactive
CCC(=O)Nc1ccc(N2CCN(Cc3ccccc3F)CC2)cc1	M1 antagonist -2.6 | M1 antag confirm inactive | mGluR4 antag inactive
CC1Cc2ccccc2N1CC(=O)NC(=O)NCc1ccco1 (configuration not stated)	M1 antagonist -4.1 | M1 antag confirm inactive | mGluR4 antag inactive
O=C(Oc1ccc(-c2nnco2)cc1)N(c1ccccc1)c1ccccc1	M1 antagonist -1.6 | M1 antag confirm 502 | mGluR4 antag inactive
CC[C@H]1C2=C3C(CC[C@H]4C(OCc5ccc(F)cc5C(F)(F)F)OC[C@](C)([C@@H]34)N(C(=O)OC(C)(C)C)C2)C(COC(C)=O)C1COC(C)=O (some centres not stated)	none (no result: M1 antagonist, SF1 activator, RORa activator, M1 ag)
COc1cccc(C(=O)Nc2nc3c(s2)CN(C)CC3)c1	none (no result: M1 antagonist, SF1 activator, RORa activator, M1 ag)
CCn1c(N)nc2ccccc21	M1 antagonist -2.5 | M1 antag confirm inactive | mGluR4 antag inactive
COc1ccc(/C=N\NS(=O)(=O)c2ccc(Cl)cc2)cc1COc1ccccc1[N+](=O)[O-]	none (no result: M1 antagonist, SF1 activator, RORa activator, M1 ag)
COc1ccc(OC)c(N2C(=O)CC(C(C)c3ccccc3)C2=O)c1 (configuration not stated)	none
CSc1cccc(NC(=O)COc2ccccc2)c1	none
CS(=O)(=O)N(CC(=O)N1CCCC1)c1cccc(Cl)c1	none (no result: M1 antagonist, M1 ag)
N#CC1=C(N)Oc2n[nH]c(-c3cccs3)c2C1c1ccsc1 (configuration not stated)	none
CCc1nnc(NCC(=O)N2CCc3ccccc32)s1	M1 antagonist -4.8 | M1 antag confirm inactive | mGluR4 antag inactive
Cc1ccc(-c2csc3ncnc(Sc4nnc(CN5CCCCCC5=O)o4)c23)cc1	none (no result: MT1-MMP txn act)
COc1ccc2oc(C(=O)C3CC3)c(NC(=O)CCCN3C(=O)c4ccccc4C3=O)c2c1	none (no result: MT1-MMP txn act)
CC1=CC(=C2C(=O)c3ccccc3C2=O)C=C(C)N1Cc1ccco1	none
COc1ccc(Nc2nc(N)nc(CN3CCOCC3)n2)cc1	none
CCCOCCOC(=O)c1[nH]c2c(c1C)C(=O)CC(c1cc(OC)ccc1OC)C2 (configuration not stated)	none
COc1ccc(OC)c2[nH]c(=O)c(CCNC(C)=O)cc12	none
CCc1ccc(C(=O)N2CCN(c3ccc(F)cc3)CC2)s1	M1 antagonist -6.5 | M1 antag confirm 507 | mGluR4 antag inactive
O=C1CC(c2ccco2)CC2=C1C=Nc1ccccc1N2 (configuration not stated)	none
Cc1cccc(S(=O)(=O)c2c(N)n(Cc3ccco3)c3nc4ccccc4nc23)c1	none
COc1ccc(Nc2nc(N)nc(CN3CCC(Cc4ccccc4)CC3)n2)cc1	M1 antagonist -10 | M1 antag confirm 319 | mGluR4 antag inactive
COC(=O)N(C)CCCC1(C)C(=O)N(C)c2ccc(O)cc21 (configuration not stated)	M1 antagonist -4.8 | M1 antag confirm inactive | mGluR4 antag inactive
COc1ccc(N2CCN(CCNC(=O)c3c(C)cc(=O)oc3C)CC2)cc1	M1 antagonist -4.6 | M1 antag confirm 354 | mGluR4 antag inactive
O=C(c1nn(-c2ccccc2)c(=O)c2ccccc12)N1CCN(c2ccccn2)CC1	none (no result: M1 antagonist, SF1 activator, RORa activator, M1 ag)
CCOc1ccccc1N(C(=O)CNC(=O)c1ccco1)C(C(=O)NC(C)(C)C)c1ccncc1 (configuration not stated)	none
COc1ccccc1NC(=O)CSc1nnc(CNC(=O)COc2ccc(Cl)cc2)o1	M1 antagonist -2.8 | M1 antag confirm inactive | mGluR4 antag inactive
O=C(CN1CCCc2ccccc21)NC(=O)NCc1ccco1	none
O=C(CSc1nccc(=O)[nH]1)Nc1ccc(S(=O)(=O)N2CCOCC2)cc1	none (no result: M1 antagonist, SF1 activator, RORa activator, M1 ag)
COc1ccccc1CNC(=O)CS(=O)Cc1nc(-c2ccccc2C)oc1C (configuration not stated)	M1 antagonist -2.7 | M1 antag confirm inactive | mGluR4 antag inactive
CCOC(=O)Nc1ccc2c(c1)N(C(=O)OCCN(C)C)c1ccccc1CC2	M1 antagonist -3.3 | M1 antag confirm 294 | mGluR4 antag inactive
Cc1ccc2oc(=O)c3c4cc(O)c(O)c(C)c4oc3c2c1	none (no result: M1 antagonist, SF1 activator, RORa activator, M1 ag)
O=c1c2c3nc4ccccc4nc3n(/N=C/c3cccs3)c2ncn1-c1ccccc1	none
CSc1ccc(S(=O)(=O)NCc2ccc(Cl)cc2Cl)cc1	none (no result: M1 antagonist, SF1 activator, RORa activator, M1 ag)
CN1CC=C2C(C#N)=C(N)C(C#N)(C#N)C(c3ccsc3)C2C1 (configuration not stated)	none (no result: M1 antagonist, SF1 activator, RORa activator, M1 ag)
CCOC(=O)COc1cc2c3c(c(=O)oc2cc1C)CCCC3	M1 antagonist -17 | M1 antag confirm 119 | mGluR4 antag inactive
COc1ccc(-c2nn(-c3ccccc3)cc2/C=N/N2C(=O)CSC2=S)cc1	none (no result: M1 antagonist, SF1 activator, RORa activator, M1 ag)
CCC1CCCCN1C(=O)CSc1nnc(-c2ccc(Cl)cc2)o1 (configuration not stated)	none
O=C(COc1ccc(F)c(Cl)c1)c1ccc[nH]1	none
CN1CCN(C2=C(Cl)C(=O)N(CCc3ccccc3)C2=O)CC1	M1 antagonist -5.7 | M1 antag confirm 376 | mGluR4 antag inactive
CCN(CC)S(=O)(=O)c1ccc(NS(=O)(=O)c2ccc(F)cc2)cc1	none (no result: M1 antagonist, SF1 activator, RORa activator, M1 ag)
Cc1ccc(OCCCC(=O)Nc2ccc(N3CCOCC3)cc2)c(C)c1	M1 antagonist -2.3 | M1 antag confirm inactive | mGluR4 antag inactive
COC(=O)[C@@]1(Cc2ccc(OC)cc2)[C@H]2c3cc(C(=O)N(C)C)n(CCF)c3C[C@H]2CN1C(=O)c1ccccc1	none (no result: M1 antagonist, SF1 activator, RORa activator, M1 ag)
COc1ccc(S(=O)(=O)N(C)CC(=O)N2CCN(C)CC2)cc1C	M1 antagonist -1.9 | M1 antag confirm inactive | mGluR4 antag inactive
O=S(=O)(c1ccc(Cl)cc1)N1CCC(N2CCCCCC2)CC1	M1 antagonist -4.6 | M1 antag confirm inactive | mGluR4 antag inactive
COc1ccc2c(c1)CCc1c(C(=O)NCc3ccco3)noc1-2	none
O=[N+]([O-])c1cccnc1N1CCC(c2cc(-c3ccc(Cl)cc3)n[nH]2)CC1	none (no result: M1 antagonist, SF1 activator, RORa activator, M1 ag)
Cc1cc(C)cc(OCC(=O)Nc2ccc(N3CCCC3)cc2)c1	M1 antagonist -7.6 | M1 antag confirm 155 | mGluR4 antag inactive
C=CCn1c(SCc2nc3ccccc3[nH]2)nnc1-c1ccncc1	M1 antagonist -16 | M1 antag confirm inactive | mGluR4 antag inactive
CC1CCC2(CC1)C(Nc1cccc(Cl)c1)=NC(=S)N2CC#N (configuration not stated)	none (no result: M1 antagonist, SF1 activator, RORa activator, M1 ag)

Compound activity as filed in PubChem.
